Measurements taken from ChEMBL document CHEMBL4270654, “Identification of DK419, a potent inhibitor of Wnt/β-catenin signaling and colorectal cancer growth” (Bioorg Med Chem, 2018).
Activity calls are given as the source filed them. The calls are words filed in the database; no cut-off is given here.

Experiments:
[1] = system: CCD-841CoN; assay: Stimulation of mitochondrial respiration in human CCD-841-CoN cells assessed as increase in oxygen consumption rate at 1 uM under basal conditions by polarographic analysis
[2] = AUC (0 to 72 hrs) in NOD/SCID mouse at 1 mg/kg, po by LC-MS/MS-based non-compartmental extravascular input analysis; type: ADME, organism-based; parameters: dose 1 mg/kg, time < 72 hr, route oral; settings: in vivo
[3] = organism: Homo sapiens; assay: Inhibition of Wnt/beta-catenin signaling pathway in human SW480 whole cell lysate harboring APC mutation assessed as reduction in c-Myc protein expression at 5 uM after 18 hrs by Western blot analysis
How it was run: (§1)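 CCRC240, HCT116 or SW480 cells were grown to 50–70% confluency and exposed 18 h to 5 μM compound in DMSO. Whole-cell lysates were blotted for c-Myc, cyclin D1 and survivin. Hypotonic cytosolic fractions, syringe-dispersed and centrifuged 120 min, were blotted for β-catenin and Axin2. β-Actin served as loading control.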

[4] = system: Mus musculus; assay: Dose normalized AUC (0 to infinity) in NOD/SCID mouse at 1 mg/kg, po by LC-MS/MS-based compartmental first order extravascular input, first order elimination analysis; type: ADME, organism-based; settings: in vivo
[5] = system: Mus musculus; assay: Apparent clearance in NOD/SCID mouse at 1 mg/kg, po by LC-MS/MS-based non-compartmental extravascular input analysis; type: ADME, organism-based; settings: in vivo
[6] = system: Mus musculus; assay: Toxicity in NOD/SCID mouse xenografted with human CRC240 cells assessed as change in body weight at 1 mg/kg, po administered 11 days and measured on day 4, 8 during compound dosing and day 11 post last dose; type: organism-based; settings: in vivo, 264 h
How it was run: (§2)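 Minced CRC240 PDX tissue (150 mg/ml in PBS, 200 μl) implanted in flanks of NOD/SCID mice. At about 100 mm3 tumours, mice randomized and dosed orally once daily for 11 days. Vehicle: 10% 1-methyl-2-pyrrolidinone/90% PEG300, with dosing suspensions or solutions at […] or 0.2 mg/ml. Tumour size and body weight recorded on days 0, 4, 8 and 11. n = 3, two-tailed t-test versus vehicle.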

[7] = organism: Homo sapiens; assay: Inhibition of Wnt/beta-catenin signaling pathway in human SW480 cells cytosol lysate harboring APC mutation assessed as reduction in beta-catenin protein expression at 5 uM after 18 hrs by Western blot analysis; type: cell-based
How it was run: as §1

[8] = organism: Homo sapiens; assay: Inhibition of Wnt/beta-catenin signaling pathway in human HCT116 cells cytosol lysate harboring beta-catenin mutation assessed as reduction in Axin2 protein expression at 5 uM after 18 hrs by Western blot analysis; type: cell-based
How it was run: as §1

[9] = organism: Homo sapiens; assay: Inhibition of Wnt/beta-catenin signaling pathway in human CRC240 whole cell lysate assessed as reduction in c-Myc protein expression at 5 uM after 18 hrs by Western blot analysis
How it was run: as §1

[10] = system: SW948; assay: Antiproliferative activity against human SW948 cells after 72 hrs by colorimetric MTS assay; type: functional, cell-based; settings: SW948, 72 h
How it was run: (§3)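 Cells plated at 5000 per well in their own media (Leibovitz's for SW948; McCoy's 5A for HT-29/HCT116; MEM for SW480; RPMI for CRC240/DLD-1) with 10% FBS. Exposed 72 h to compound, 0.001–10 μM or 0.04–10 μM, then colorimetric MTS read-out. […] CRC240 is a patient-derived xenograft line.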

[11] = system: Mus musculus; assay: Dose normalized AUC (0 to infinity) in NOD/SCID mouse at 1 mg/kg, po by LC-MS/MS-based non-compartmental extravascular input analysis; type: ADME, organism-based; settings: in vivo
[12] = organism: Homo sapiens; assay: Inhibition of Wnt/beta-catenin signaling pathway in human HCT116 cells cytosol lysate harboring beta-catenin mutation assessed as reduction in beta-catenin protein expression at 5 uM after 18 hrs by Western blot analysis; type: cell-based
How it was run: as §1

[13] = Inhibition of Wnt3A-stimulated Wnt/beta-catenin pathway in HEK293 cells transfected with p8xTOPFlash, Renilla luciferase plasmid pRL-TK and pLKO.1 after 6 hrs by Dual topflash luciferase reporter assay; type: cell-based; settings: Homo sapiens, HEK293, 6 h
How it was run: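 HEK293 cells stably carrying p8xTOPFlash, pRL-TK and pLKO.1 were grown overnight to confluence in MEM/10% FBS with 1 μg/ml puromycin. Wnt-3A conditioned medium (from L Wnt-3A cells) containing compound (0.04–10 μM) or DMSO was added for 6 h. Dual-luciferase was read, with the Wnt3A+DMSO signal set as 100%.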

[14] = Apparent oral volume of distribution in NOD/SCID mouse at 1 mg/kg by LC-MS/MS-based compartmental first order extravascular input, first order elimination analysis; type: ADME, organism-based; settings: in vivo
[15] = system: CCD-841CoN; assay: Stimulation of mitochondrial respiration in human CCD-841-CoN cells assessed as increase in oxygen consumption rate at 1 uM in presence of rotenone and […] antimycin A by polarographic analysis; type: functional, cell-based
How it was run: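 CCD841Co cells were plated at 8000 per well and attached overnight. OCR was measured on a Seahorse XFp analyzer under basal conditions after 1 μM compound or DMSO was added. This was followed by 1 μM oligomycin, 1 μM FCCP, then 0.5 μM rotenone plus antimycin A (Mito Stress Test). Data given as mean ± SD, n = 2.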

[16] = system: HCT-116; assay: Antiproliferative activity against human HCT116 cells after 72 hrs by colorimetric MTS assay; type: functional, cell-based; settings: HCT-116, 72 h
How it was run: as §3

[17] = organism: Homo sapiens; assay: Inhibition of Wnt/beta-catenin signaling pathway in human HCT116 whole cell lysate harboring beta-catenin mutation assessed as reduction in cyclin D1 protein expression at 5 uM after 18 hrs by Western blot analysis
How it was run: as §1

[18] = system: Mus musculus; assay: Time at which plasma concentration stays above in vitro IC50 for inhibition of Wnt3A-stimulated Wnt/beta-catenin pathway in HEK293 cells in NOD/SCID mouse at 1 mg/kg, po by LC-MS/MS analysis; type: organism-based; settings: in vivo
How it was run: (§4)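 NOD/SCID mice (n = 4) received a single oral dose of 1 mg/kg from a 0.2 mg/mL solution in 10% NMP/90% PEG300. Serial tail-vein blood was taken from pre-dose to 72 h and plasma kept at −80 °C. Samples were extracted with ethyl acetate against an internal standard and run on LC/MS/MS (MRM 405.8/218.9). The calibration range was 2.4–1000 ng/mL in plasma.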

[19] = organism: Homo sapiens; assay: Inhibition of Wnt/beta-catenin signaling pathway in human HCT116 whole cell lysate harboring beta-catenin mutation assessed as reduction in c-Myc protein expression at 5 uM after 18 hrs by Western blot analysis
How it was run: as §1

[20] = system: SW480; assay: Antiproliferative activity against human SW480 cells after 72 hrs by colorimetric MTS assay; type: functional, cell-based; settings: SW480, 72 h
How it was run: as §3

[21] = organism: Homo sapiens; assay: Inhibition of Wnt/beta-catenin signaling pathway in human SW480 whole cell lysate harboring APC mutation assessed as reduction in cyclin D1 protein expression at 5 uM after 18 hrs by Western blot analysis
How it was run: as §1

[22] = molecular target: AMP-activated protein kinase, AMPK (Homo sapiens) (UniProt P54646+O43741+P54619+Q9UGJ0+Q9Y478+Q13131+Q9UGI9); assay: Induction of AMPK phosphorylation in human CCD-841-CoN cells at 0.1 to 10 uM after 2 hrs by Western blot analysis; type: cell-based
How it was run: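 Colonic epithelial CCD841Co cells were seeded at 0.27 million per well on poly-D-lysine-coated wells and attached overnight. Medium was then switched to glucose-free DMEM with 2 mM pyruvate and 2 mM glutamine containing compound or DMSO. Whole-cell lysates were immunoblotted for phospho-Thr172 AMPK and total AMPK, with β-actin as loading control. Methods give 30 min exposure; legend gives 2 h.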

[23] = system: Mus musculus; assay: In vivo inhibition of Wnt/beta-catenin signaling pathway in NOD/SCID mouse xenografted with human CRC240 cells assessed as reduction in Axin2 protein expression at 1 mg/kg, po administered 11 days by Western blot method; type: functional, organism-based
How it was run: (§5)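 CRC240 PDX tumours were taken from NOD/SCID mice the day after 11 days of once-daily oral dosing (1 mg/kg, in 10% NMP/90% PEG300). Tumours were lysed in RIPA buffer and immunoblotted for Axin2, survivin and c-Myc. Bands were normalized to β-actin, n = 3, two-tailed t-test versus vehicle.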

[24] = organism: Homo sapiens; assay: Inhibition of Wnt/beta-catenin signaling pathway in human CRC240 whole cell lysate assessed as reduction in survivin protein expression at 5 uM after 18 hrs by Western blot analysis
How it was run: as §1

[25] = organism: Homo sapiens; assay: Inhibition of Wnt/beta-catenin signaling pathway in human SW480 whole cell lysate harboring APC mutation assessed as reduction in survivin protein expression at 5 uM after 18 hrs by Western blot analysis
How it was run: as §1

[26] = system: Mus musculus; assay: Apparent clearance in NOD/SCID mouse at 1 mg/kg, po by LC-MS/MS-based compartmental first order extravascular input, first order elimination analysis; type: ADME, organism-based; settings: in vivo
[27] = organism: Homo sapiens; assay: Inhibition of Wnt/beta-catenin signaling pathway in human CRC240 whole cell lysate assessed as reduction in cyclin D1 protein expression at 5 uM after 18 hrs by Western blot analysis
How it was run: as §1

[28] = organism: Homo sapiens; assay: Inhibition of Wnt/beta-catenin signaling pathway in human CRC240 cells cytosol lysate assessed as reduction in beta-catenin protein expression at 5 uM after 18 hrs by Western blot analysis; type: cell-based
How it was run: as §1

[29] = Antiproliferative activity against human CRC240 cells after 72 hrs by colorimetric MTS assay; type: functional, cell-based
How it was run: as §3

[30] = system: Mus musculus; assay: In vivo inhibition of Wnt/beta-catenin signaling pathway in NOD/SCID mouse xenografted with human CRC240 cells assessed as reduction in c-Myc protein expression at 1 mg/kg, po administered 11 days by Western blot method; type: functional, organism-based
How it was run: as §5

[31] = organism: Homo sapiens; assay: Inhibition of Wnt/beta-catenin signaling pathway in human CRC240 cells cytosol lysate assessed as reduction in Axin2 protein expression at 5 uM after 18 hrs by Western blot analysis; type: cell-based
How it was run: as §1

[32] = system: Mus musculus; assay: Apparent volume of distribution in NOD/SCID mouse at 1 mg/kg, po by LC-MS/MS-based non-compartmental extravascular input analysis; type: ADME, organism-based; settings: in vivo
[33] = system: HT-29; assay: Antiproliferative activity against human HT-29 cells after 72 hrs by colorimetric MTS assay; type: functional, cell-based; settings: HT-29, 72 h
How it was run: as §3

[34] = system: Homo sapiens; assay: Antitumor activity against human CRC240 cells xenografted in NOD/SCID mouse at 1 mg/kg, po administered 11 days and measured on day 4, 8 during compound dosing and day 11 post last dose; type: functional, organism-based
How it was run: as §2

[35] = system: DLD-1; assay: Antiproliferative activity against human DLD1 cells after 72 hrs by colorimetric MTS assay; type: functional, cell-based; settings: DLD-1, 72 h
How it was run: as §3

[36] = system: Mus musculus; assay: Time at which plasma concentration stays above in vitro IC50 for antiproliferative activity against human CRC240 cells in NOD/SCID mouse at 1 mg/kg, po by LC-MS/MS analysis; type: organism-based; settings: in vivo
How it was run: as §4

[37] = molecular target: Frizzled-1 (Homo sapiens) (UniProt Q9UP38); assay: Induction of GFP-tagged Fzd1 (unknown origin) internalization expressed in human U2OS cells at 12.5 after 6 hrs by confocal microscopic method; type: functional, cell-based
How it was run: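 U2OS cells stably expressing Fzd1-GFP were grown 24 h in confocal dishes and then treated 6 h at 37 °C with 12.5 μM compound, DMSO as control. Cells were fixed in 4% paraformaldehyde and imaged by confocal microscopy (488 nm excitation). Internalization was scored as intracellular green punctate vesicles.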

[38] = organism: Homo sapiens; assay: Inhibition of Wnt/beta-catenin signaling pathway in human SW480 cells cytosol lysate harboring APC mutation assessed as reduction in Axin2 protein expression at 5 uM after 18 hrs by Western blot analysis; type: cell-based
How it was run: as §1

[39] = organism: Homo sapiens; assay: Inhibition of Wnt/beta-catenin signaling pathway in human HCT116 whole cell lysate harboring beta-catenin mutation assessed as reduction in survivin protein expression at 5 uM after 18 hrs by Western blot analysis
How it was run: as §1

[40] = system: Mus musculus; assay: In vivo inhibition of Wnt/beta-catenin signaling pathway in NOD/SCID mouse xenografted with human CRC240 cells assessed as reduction in survivin protein expression at 1 mg/kg, po administered 11 days by Western blot method; type: functional, organism-based
How it was run: as §5

Chain of Frizzled-1 (Homo sapiens) (Q9UP38 70-647 limits assumed): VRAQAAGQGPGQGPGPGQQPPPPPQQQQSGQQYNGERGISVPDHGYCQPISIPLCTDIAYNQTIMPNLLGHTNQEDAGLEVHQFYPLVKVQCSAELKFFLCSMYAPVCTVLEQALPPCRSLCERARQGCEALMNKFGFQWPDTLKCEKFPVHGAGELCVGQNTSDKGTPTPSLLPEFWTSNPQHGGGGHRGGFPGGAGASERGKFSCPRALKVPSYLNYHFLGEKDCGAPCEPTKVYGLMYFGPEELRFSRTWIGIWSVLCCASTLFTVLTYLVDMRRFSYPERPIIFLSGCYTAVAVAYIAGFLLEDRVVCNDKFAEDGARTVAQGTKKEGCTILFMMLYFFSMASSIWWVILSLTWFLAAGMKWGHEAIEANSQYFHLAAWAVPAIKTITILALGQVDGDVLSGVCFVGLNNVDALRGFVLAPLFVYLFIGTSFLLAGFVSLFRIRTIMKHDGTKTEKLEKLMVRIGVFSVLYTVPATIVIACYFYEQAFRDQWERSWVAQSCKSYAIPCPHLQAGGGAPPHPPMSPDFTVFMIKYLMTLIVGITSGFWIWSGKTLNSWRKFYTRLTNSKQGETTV

SMILES: O=C(Nc1ccc(C(F)(F)F)cc1)c1cc(Cl)cc2nc(C(F)(F)F)[nH]c12
- Activity [1]: Active
- AUC(0-t) at 72 h [2]: 16800 ng·h/mL
- inhibition [3]: Active
- AUC/dose [4]: 16.3 µg·h/mL
- CL/F [5]: 1 mL/min/kg
- Activity [6]: Non-Toxic
- inhibition [7]: Active
- inhibition [8]: Active
- inhibition [9]: Active
- IC50 [10]: 70 nM
- AUC/dose [11]: 16.9 µg·h/mL
- inhibition [12]: Active
- IC50 [13]: 190 nM
- Vd/F [14]: 0.98 L/kg
- Activity [15]: inactive
- IC50 [16]: 280 nM
- inhibition [17]: Active
- Time [18]: 24 h
- inhibition [19]: Active
- IC50 [20]: 330 nM
- inhibition [21]: Active
- Activity [22]: Active
- inhibition [23]: Active
- inhibition [24]: Active
- inhibition [25]: Active
- CL/F [26]: 1 mL/min/kg
- inhibition [27]: Active
- inhibition [28]: Active
- IC50 [29]: 320 nM
- inhibition [30]: Active
- inhibition [31]: Active
- Vz [32]: 0.8 L/kg
- IC50 [33]: 120 nM
- Activity [34]: Active
- IC50 [35]: 360 nM
- Time [36]: 24 h
- Activity [37]: Active
- inhibition [38]: Active
- inhibition [39]: Active
- inhibition [40]: Active
